Only some compounds are listed: those with a hit (about 2.4% of all), similar ones and a draw of the others.
RanGTP-Impb inh – disruptors of Ran-importin-beta complex formation – biochemical, FRET, CFP-Ran, YFP-importin-beta, homogeneous, primary screen; cell-free CFP-Ran/YFP-importin-beta FRET ratio; inhibition, % (no concentration beside the values); 300,000 tested, 1.1% active;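 active = more than half of the replicate wells show a fall in the fluorescence ratio signal beyond about 16%, limit read from the data, passing the limit was not always enough; inconclusive = exactly half of the replicate wells pass the set limit; inactive = fewer than half of replicates pass the limit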;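 note: 0% = DMSO wells and 100% = Ran loaded with GDP instead of GTP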
Runt-SMMHC FRET – inhibitors of human RUNX1 Runt domain binding to CBFb-SMMHC; 220,000 tested, 0.74% active; Cerulean-Runt/Venus-CBFb-SMMHC FRET ratio 530/480, 1 h; AID 1434; Q01196+Q13951; inhibition, % at 20 µM;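 active = mean inhibition across duplicate retests at 20 µM reaching about 50%, limit read from the data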;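 note: 0% = DMSO wells and 100% = wells with excess untagged CBFb-SMMHC; inhibitors lower the FRET ratio by blocking Runt binding to CBFb-SMMHC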
LANA-H2A inh – blocks KSHV LANA binding to histone H2A/H2B. Q9QR71. cell-free LANA-H2A/H2B peptide, fluorescence polarization. inhibition, % (test concentration not listed). 320,000 tested, 0.6% active; in the data active = inhibition mostly above about 10%, no sharp cut-off; inactive = mostly below about 6.7%
Runt-CBFb FRET – inhibitors of human RUNX1 Runt domain binding to CBFb; AID 1496; Cerulean-Runt/Venus-CBFb FRET ratio 530/480, 1 h; 220,000 tested, 0.46% active; inhibition, % at 20 µM; Q01196+Q13951;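 active = inhibition over about 50% at 20 µM in the single-dose screen, limit read from the data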;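 note: 0% = DMSO wells and 100% = excess unlabeled CBFb competitor control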
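test system = Cerulean-Runt domain fusion protein, energy donor | probe or stimulus = Venus-CBFb binding partner, 100 nM | incubation = two 1 h room-temperature incubations shielded from light | detection = fluorescence energy transfer, 422 nm excitation, 530/480 nm emission | measure = loss of energy transfer signal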
MEX-5 binding – C. elegans MEX-5 TCR-2 RNA binding activity; AID 1832; activity score (negative = inhibition of binding), % at 10 µM; 300,000 tested, 0.38% active; Q9XUB2; MEX-5/FITC-TCR2 RNA binding, fluorescence polarization; active compounds read low;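 active = inhibition past about -25% in most replicates, and total fluorescence under double the plate's negative control median, limit read from the data; inconclusive = replicates evenly split on the limit, or fluorescence at least double controls; inactive = too little inhibition in most replicates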;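 note: 0% = DMSO and -100% = 5 µM competing unlabeled TCR2 RNA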
Target sequence (Q9XUB2 whole entry, looked up): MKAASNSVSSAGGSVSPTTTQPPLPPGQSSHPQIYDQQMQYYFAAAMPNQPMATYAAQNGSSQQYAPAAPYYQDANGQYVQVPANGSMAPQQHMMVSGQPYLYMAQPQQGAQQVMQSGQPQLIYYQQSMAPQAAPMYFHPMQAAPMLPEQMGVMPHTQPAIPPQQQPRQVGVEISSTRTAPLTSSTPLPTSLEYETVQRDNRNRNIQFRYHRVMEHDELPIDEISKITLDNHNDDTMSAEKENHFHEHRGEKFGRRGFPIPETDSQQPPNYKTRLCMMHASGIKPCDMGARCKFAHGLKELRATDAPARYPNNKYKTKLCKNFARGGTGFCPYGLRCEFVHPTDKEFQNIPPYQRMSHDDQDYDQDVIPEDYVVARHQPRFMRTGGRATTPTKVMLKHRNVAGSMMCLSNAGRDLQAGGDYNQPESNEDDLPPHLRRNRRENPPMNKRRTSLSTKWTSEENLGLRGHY
EBV gp42 inh – inhibitors of Epstein-Barr virus glycoprotein 42; inhibition, % (tested at 21.74 µM); 220,000 tested, 0.42% active; Fluorescence polarization binding assay, mP read-out; Q1HVG2; AID 1085; in the data active = inhibition above about 50%
* marks the source's active call; other numbers are inactive results; i = inactive; ? = inconclusive; . = no result shown; ! = not confirmed by another sample.

SMILES	RanGTP-Impb inh	Runt-SMMHC FRET	LANA-H2A inh	Runt-CBFb FRET	MEX-5 binding	EBV gp42 inh
CN(C1CCS(=O)(=O)C1)S(=O)(=O)c1ccccc1[N+](=O)[O-] (stereo not drawn)	-6	0	-2	3	1	1
Nc1c(C(=O)Nc2nc3ccccc3s2)sc2nc(-c3cccs3)ccc12	-39	-37	0	-2	-46*	35
CCn1ccnc1CN(C)Cc1cn(-c2cc(C)ccc2C)nc1-c1ccccc1	1	0	20*	-4	-1	-3
Cc1ccc2cc(C(c3nnnn3Cc3ccccc3)N3CCc4ccccc43)c(=O)[nH]c2c1 (stereo not drawn)	6	2	4	14	2	-62
COc1ccc2oc(C(=O)Nc3ccccn3)c(C)c2c1	4	.	2	.	4	.
C/C(=N/NC(=O)c1cccs1)c1c(C)[nH]n(-c2nc3ccccc3s2)c1=O	-7	98*	-3	45	0	18
COCCC1CCCCN1C(=O)c1cc(COc2ccc(C)nc2)on1 (stereo not drawn)	4	.	45*	.	2	.
N#C/C(=C\c1cn(CC(=O)O)c2ccccc12)C(=O)NCc1ccccc1	5	.	-1	.	1	.
Cc1cc(/C=C2\SC(=S)N(C)C2=O)c(C)n1-c1ccc(O)cc1	37*	-52	3	-16	-7	35
CN1C(=O)C(=O)/C(=C(/O)c2ccccc2)C1c1ccc([N+](=O)[O-])cc1 (stereo not drawn)	2	.	-2	.	0	.
COc1ccc(C)cc1NC(=O)c1cc2c(=O)n3ccccc3nc2n1C	.	92*	-1	-64	.	0
Oc1ccccc1-c1nnc2n1CCCCC2	?	.	-2	.	0	.
Cc1ccc2nc(NCCC(=O)O)nc(-c3ccccc3)c2c1	3	90*	0	48	-1	-11
N#CC1=C(N)C(C#N)(C#N)C(c2cccnc2)C2CC(c3ccccc3)CC=C12 (stereo not drawn)	-43	-1	7	-44	3	23
CC1(C2CC2)NC(=O)N(CC(=O)Nc2ccc(C(F)(F)F)cc2)C1=O (stereo not drawn)	.	.	12*	.	.	.
O=C(c1cc(C2CC2)on1)N1CCCC(N2CCN(c3ccc(F)cc3)CC2)C1 (stereo not drawn)	-5	.	13*	.	-2	.
CC1(C)C(C#N)=C(N)OC2=C1C(=O)CCC2	1	-1	18*	1	0	-13
CCCCn1c(-c2ccc(Cl)cc2)nc2c(=O)n(C)c(=O)[nH]c21	.	50*	.	25	.	-12
NC(CCCCc1ccccc1)c1cccc2ccccc12 (stereo not drawn)	2	.	-1	.	1	.
CCN(CC)c1ccc2c(c1)CCCN2	-4	-28	20*	-4	-8	-20
O=C(N/N=C/c1ccc2c(c1)OCO2)C(=O)Nc1cccc(Cl)c1	3	.	-14	.	0	.
OC(CN1CCCCC1)Cn1c2ccccc2c2ccccc21 (stereo not drawn)	5	.	-1	.	0	.
CCCn1c(O)c(CN2CCCCC2)c(C)c(C#N)c1=O	2	-21	-1	-9	-51*	-4
Cc1ccc(/C=C/C(=O)OCC(=O)NC(C)C)o1	-1	0	3	1	1	-4
C[n+]1cccc(C(=O)[O-])c1	.	.	-1	.	.	.
SMILES	RanGTP-Impb inh	Runt-SMMHC FRET	LANA-H2A inh	Runt-CBFb FRET	MEX-5 binding	EBV gp42 inh
COc1cccc2sc3cc(C#CC4(O)CCCCC4)ccc3c(=O)c12	.	.	-5	.	.	.
O=C(NNC(=O)c1ccccc1[N+](=O)[O-])c1csc(N2CCOCC2)n1	-5	.	8	.	-42*	.
COc1ccc(-c2nn(-c3ccccc3)cc2/C=N/NS(=O)(=O)c2ccccc2)cc1	-2	0	10*	-4	5	-11
O=C(CNC(=O)[C@@H]1Cc2ccccc2CN1)Nc1ccc2c(c1)OCCO2	2	.	3	.	1	.
O=C(CCS(=O)(=O)c1ccc(F)cc1)Nc1nc(-c2ccncc2)cs1	1	.	0	.	0	.
O=C1C/C(=C\c2c(F)cccc2Cl)N2CCC1CC2	53*	-5	0	-1	-1	-10
COc1ccc2c(C=Nc3c(C)n(C)n(-c4ccccc4)c3=O)c(O)n(Cc3ccco3)c(=O)c2c1	20*	-140	-3	-10	-13	78*
N/C(=N/OS(=O)(=O)c1ccc([N+](=O)[O-])cc1)c1ccncc1	?	-2	37*	-1	-2	-3
COCCCn1c(C(=O)Nc2ccc3c(c2)OCO3)cc2c(=O)n3ccccc3nc21	-1	.	1	.	-3	.
COc1ccc(NC(=O)COC(=O)CCC(=O)c2cccs2)cc1OC	.	.	23*	.	.	.
CCOc1cc(-c2cc(-c3ccc(N)cc3)nc(N)c2C#N)ccc1O	48*	80*	3	46	1	-2
COc1ccc(N(C)S(=O)(=O)c2cccc(C(=O)NC3CCCC(C)C3C)c2)cc1 (stereo not drawn)	-1	.	-4	.	1	.
COc1ccc(N2CCN(C(=O)c3cccc4nc(C)oc34)CC2)cc1	-3	-3	-1	3	-1	0
c1csc(-c2nnc(Cc3cccc4ccccc34)o2)c1	1	3	-1	0	0	-1
c1ccc(-c2cn3nc4c(nc3n2)CCCC4)cc1	83*	-4	6	2	-37*	63*
CC(C)c1nc(SCC(=O)Nc2ccc3c(c2)OCCO3)n[nH]1	20*	-3	-3	0	2	-14
Cc1c(NC(=O)C(C)OC(=O)COc2ccc(C#N)cc2)c(=O)n(-c2ccccc2)n1C (stereo not drawn)	-2	.	4	.	-3	.
CCOc1cc(/C=N/NC(=O)c2ccc(-c3csc(Nc4ccc(C)cc4)n3)cc2)ccc1OCC(=O)O	.	13	.	24	.	89*
COc1ccc(CN2CCNC(=O)C2CC(=O)NCc2csc(C)n2)c(F)c1 (stereo not drawn)	2	.	-3	.	-1	.
Nc1nonc1-n1nnc(C(=O)N/N=C/c2ccccc2Cl)c1COc1ccc(F)cc1	1	2	3	1	-1	-12
COC(=O)c1c(NC(=O)C2CCCCC2C(=O)O)sc2c1CCCCC2 (stereo not drawn)	0	-3	4	2	-2	1
